Results published in ChEMBL document CHEMBL1151764, “Search for inhibitors of bacterial and human protein kinases among derivatives of diazepines[1,4] annelated with maleimide and indole cycles” (J Med Chem, 2008).
pIC50: −log10 of the molar value.

How the values were obtained:
Streptomyces lividans [1] = assay: Inhibition of aph8 positive Streptomyces lividans at 600 uM after 20 hrs by paper disk method; type: functional; details: read-out: IZ
Summary of the method: (§1)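 Test culture was Streptomyces lividans carrying plasmid pSU23 with the aphVIII gene, whose kanamycin-inactivating activity depends on Ser/Thr kinase phosphorylation. Paper disks (7 mm) held kanamycin (5 µg/disk) plus test compound at subtoxic amounts, about half the minimal growth-inhibitory dose. Disks went on plates of log-phase cells at 28 °C for 20 h. Read-out was lysis zone diameter.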

Streptomyces coelicolor [2] = assay: Inhibition of aph8-induced kanamycin phosphorylation in Streptomyces coelicolor cell lysate assessed as [32Pi] incorporation into kanamycin at 10 uM by microplate scintillation counter relative to control; set-up: scale not given: the % may be the effect or the level left
Streptomyces lividans [3] = assay: Inhibition of aph8 positive Streptomyces lividans at 1200 uM after 20 hrs by paper disk method; type: functional; details: read-out: IZ; summary of the method: as §1
Streptomyces coelicolor [4] = assay: Inhibition of Ca(2+))/phosphatidylserine/diacylglycerol-dependent aph8 phosphorylation in Streptomyces coelicolor cell lysate assessed as [32Pi] incorporation into aph8 at 500 nM by microplate scintillation counter relative to control; set-up: scale not given: the % may be the effect or the level left
Summary of the method: (§2)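 Radiometric in vitro assay of actinobacterial protein kinases. Kinases incubated under standard conditions with [γ-³²P]ATP and aphVIII as substrate, with or without modulators or inhibitors. Read-out was incorporation of the γ-phosphoryl residue into aphVIII.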

Streptomyces lividans [5] = assay: Inhibition of aph8 positive Streptomyces lividans at 300 uM after 20 hrs by paper disk method; type: functional; details: read-out: IZ; summary of the method: as §1
Streptomyces lividans [6] = assay: Inhibition of aph8 positive Streptomyces lividans at 150 uM after 20 hrs by paper disk method; type: functional; details: read-out: IZ; summary of the method: as §1
Streptomyces lividans [7] = assay: Inhibition of aph8 positive Streptomyces lividans at 75 uM after 20 hrs by paper disk method; type: functional; details: read-out: IZ; summary of the method: as §1
Streptomyces lividans [8] = assay: Inhibition of aph8 positive Streptomyces lividans at 400 uM after 20 hrs by paper disk method; type: functional; details: read-out: IZ; summary of the method: as §1
Streptomyces lividans [9] = assay: Inhibition of aph8 positive Streptomyces lividans at 200 uM after 20 hrs by paper disk method; type: functional; details: read-out: IZ; summary of the method: as §1
Streptomyces lividans [10] = assay: Inhibition of aph8 positive Streptomyces lividans at 100 uM after 20 hrs by paper disk method; type: functional; details: read-out: IZ; summary of the method: as §1
Streptomyces lividans [11] = assay: Inhibition of aph8 positive Streptomyces lividans at 50 uM after 20 hrs by paper disk method; type: functional; details: read-out: IZ; summary of the method: as §1
Streptomyces lividans [12] = assay: Inhibition of aph8 positive Streptomyces lividans at 25 uM after 20 hrs by paper disk method; type: functional; details: read-out: IZ; summary of the method: as §1
Insulin receptor = Insulin receptor (Homo sapiens, UniProt P06213); assay: Inhibition of human INSR
[13] = target: Hepatocyte growth factor receptor (Homo sapiens, UniProt P08581); assay: Inhibition of human MET
[14] = target: Cyclin-dependent kinase 4/cyclin D1 (Homo sapiens, UniProt P11802); assay: Inhibition of human CDK4/CycD1; type: protein-complex assay
[15] = target: Receptor tyrosine-protein kinase erbB-2 (Homo sapiens, UniProt P04626); assay: Inhibition of human ERBB2
[16] = target: Vascular endothelial growth factor receptor 2 (Homo sapiens, UniProt P35968); assay: Inhibition of human VEGFR2
[17] = target: Cyclin-dependent kinase 2 (Homo sapiens, UniProt P24941); assay: Inhibition of human CDK2/CycA
Ephrin type-B receptor 4 = target: T1, Ephrin type-B receptor 4 (Homo sapiens, UniProt P54760); assay: Inhibition of human EPHB4
T1 sequence (P54760 whole entry): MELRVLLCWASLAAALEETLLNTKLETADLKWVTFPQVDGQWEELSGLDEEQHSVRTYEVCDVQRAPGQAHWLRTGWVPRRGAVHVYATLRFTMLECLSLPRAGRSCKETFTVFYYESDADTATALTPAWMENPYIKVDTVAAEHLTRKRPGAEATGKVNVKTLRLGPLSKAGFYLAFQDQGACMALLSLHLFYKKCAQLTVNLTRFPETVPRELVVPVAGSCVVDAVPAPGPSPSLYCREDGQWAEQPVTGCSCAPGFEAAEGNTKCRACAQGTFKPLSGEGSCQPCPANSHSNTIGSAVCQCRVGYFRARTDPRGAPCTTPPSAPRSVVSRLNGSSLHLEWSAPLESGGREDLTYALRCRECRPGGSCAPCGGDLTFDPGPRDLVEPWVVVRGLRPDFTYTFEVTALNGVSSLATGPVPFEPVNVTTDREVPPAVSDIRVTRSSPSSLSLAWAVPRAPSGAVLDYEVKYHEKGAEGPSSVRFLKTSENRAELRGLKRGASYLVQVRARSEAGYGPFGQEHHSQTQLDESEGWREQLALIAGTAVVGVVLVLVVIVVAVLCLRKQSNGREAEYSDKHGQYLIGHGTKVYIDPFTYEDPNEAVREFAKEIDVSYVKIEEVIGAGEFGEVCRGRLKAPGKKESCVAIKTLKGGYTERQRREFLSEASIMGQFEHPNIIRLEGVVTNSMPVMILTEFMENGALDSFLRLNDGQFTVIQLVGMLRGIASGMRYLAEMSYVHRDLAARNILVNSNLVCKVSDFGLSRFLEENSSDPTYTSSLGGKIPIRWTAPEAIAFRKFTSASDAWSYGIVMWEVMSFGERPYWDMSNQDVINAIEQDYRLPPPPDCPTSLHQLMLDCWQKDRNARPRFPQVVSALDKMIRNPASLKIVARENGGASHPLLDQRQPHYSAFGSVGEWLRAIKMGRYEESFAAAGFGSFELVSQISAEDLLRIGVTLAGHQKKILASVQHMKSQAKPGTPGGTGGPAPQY

Focal adhesion kinase 1 = Focal adhesion kinase 1 (Homo sapiens, UniProt Q05397); assay: Inhibition of human FAK
[18] = target: Insulin-like growth factor 1 receptor (Homo sapiens, UniProt P08069); assay: Inhibition of human IGF1R
[19] = target: Proto-oncogene tyrosine-protein kinase Src (Homo sapiens, UniProt P12931); assay: Inhibition of human SRC
[20] = target: Platelet-derived growth factor receptor beta (Homo sapiens, UniProt P09619); assay: Inhibition of human PDGFRbeta
[21] = target: Serine/threonine-protein kinase B-raf (Homo sapiens, UniProt P15056, V600E); assay: Inhibition of human B-RAF-V600E mutant
[22] = target: RAC-alpha serine/threonine-protein kinase (Homo sapiens, UniProt P31749); assay: Inhibition of human AKT1
[23] = target: Serine/threonine-protein kinase PLK1 (Homo sapiens, UniProt P53350); assay: Inhibition of human PLK1
[24] = target: Epidermal growth factor receptor (Homo sapiens, UniProt P00533); assay: Inhibition of human EGFR
[25] = target: T2, NUAK family SNF1-like kinase 1 (Homo sapiens, UniProt O60285); assay: Inhibition of human ARK5
T2 sequence (O60285 whole entry): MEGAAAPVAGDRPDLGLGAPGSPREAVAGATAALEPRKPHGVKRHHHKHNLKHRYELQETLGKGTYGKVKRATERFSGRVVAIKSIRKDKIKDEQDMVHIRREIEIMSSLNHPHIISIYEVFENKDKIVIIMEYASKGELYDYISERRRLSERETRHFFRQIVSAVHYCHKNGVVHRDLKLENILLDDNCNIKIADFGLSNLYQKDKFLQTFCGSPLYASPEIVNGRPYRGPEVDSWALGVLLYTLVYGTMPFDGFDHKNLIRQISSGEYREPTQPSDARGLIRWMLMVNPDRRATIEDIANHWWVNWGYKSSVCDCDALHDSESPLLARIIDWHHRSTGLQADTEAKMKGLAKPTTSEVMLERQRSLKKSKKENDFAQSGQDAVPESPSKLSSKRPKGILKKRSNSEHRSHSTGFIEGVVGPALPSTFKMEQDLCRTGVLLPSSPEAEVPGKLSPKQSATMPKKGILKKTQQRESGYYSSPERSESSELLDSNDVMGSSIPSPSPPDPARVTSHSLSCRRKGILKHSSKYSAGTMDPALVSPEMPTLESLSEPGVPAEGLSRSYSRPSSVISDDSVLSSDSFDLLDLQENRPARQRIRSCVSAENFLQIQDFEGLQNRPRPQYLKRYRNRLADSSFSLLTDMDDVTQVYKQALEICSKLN

Streptomyces coelicolor [26] = assay: Inhibition of aph8 phosphorylation in Streptomyces coelicolor cell lysate assessed as [32Pi] incorporation into aph8 at 500 nM by microplate scintillation counter relative to control; set-up: scale not given: the % may be the effect or the level left; summary of the method: as §2

Cyclin-dependent kinase 4/cyclin D1, sequence (P11802 whole entry): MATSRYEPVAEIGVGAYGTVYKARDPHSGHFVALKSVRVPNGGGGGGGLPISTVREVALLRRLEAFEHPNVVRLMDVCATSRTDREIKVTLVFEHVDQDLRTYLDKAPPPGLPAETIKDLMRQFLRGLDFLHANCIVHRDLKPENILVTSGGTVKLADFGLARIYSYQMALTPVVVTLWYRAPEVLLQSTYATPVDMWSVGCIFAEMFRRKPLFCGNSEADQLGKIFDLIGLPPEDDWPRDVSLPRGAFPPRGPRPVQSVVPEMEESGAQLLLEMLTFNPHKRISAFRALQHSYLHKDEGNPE
Cyclin-dependent kinase 4/cyclin D1, sequence (P24385 whole entry, further chain): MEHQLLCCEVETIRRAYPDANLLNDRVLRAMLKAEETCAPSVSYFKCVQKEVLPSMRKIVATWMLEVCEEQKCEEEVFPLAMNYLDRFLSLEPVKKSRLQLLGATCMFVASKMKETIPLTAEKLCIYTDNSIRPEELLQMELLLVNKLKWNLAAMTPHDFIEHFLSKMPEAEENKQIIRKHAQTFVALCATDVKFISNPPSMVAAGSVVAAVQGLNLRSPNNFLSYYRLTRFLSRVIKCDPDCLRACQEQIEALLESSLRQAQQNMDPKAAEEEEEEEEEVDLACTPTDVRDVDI
Insulin receptor, sequence (P06213 28-758 limits assumed): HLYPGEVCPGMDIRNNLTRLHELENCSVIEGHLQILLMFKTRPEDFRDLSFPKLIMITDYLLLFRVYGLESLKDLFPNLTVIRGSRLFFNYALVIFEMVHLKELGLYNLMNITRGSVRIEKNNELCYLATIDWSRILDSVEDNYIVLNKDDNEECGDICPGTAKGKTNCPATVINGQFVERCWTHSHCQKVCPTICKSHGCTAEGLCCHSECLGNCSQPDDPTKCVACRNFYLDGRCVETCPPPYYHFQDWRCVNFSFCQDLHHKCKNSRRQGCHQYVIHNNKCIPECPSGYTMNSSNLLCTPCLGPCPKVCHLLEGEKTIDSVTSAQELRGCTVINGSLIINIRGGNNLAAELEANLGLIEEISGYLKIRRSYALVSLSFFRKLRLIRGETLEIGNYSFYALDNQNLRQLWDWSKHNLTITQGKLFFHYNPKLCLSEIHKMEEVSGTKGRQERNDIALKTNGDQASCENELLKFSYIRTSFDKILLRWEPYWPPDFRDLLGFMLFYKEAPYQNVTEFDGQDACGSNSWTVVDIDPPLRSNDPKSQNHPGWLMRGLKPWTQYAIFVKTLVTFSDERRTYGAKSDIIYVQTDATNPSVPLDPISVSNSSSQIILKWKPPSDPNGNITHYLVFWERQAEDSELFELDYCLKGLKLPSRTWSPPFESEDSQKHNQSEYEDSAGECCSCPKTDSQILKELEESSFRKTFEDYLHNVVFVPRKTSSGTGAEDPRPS
Insulin receptor, sequence (P06213 763-1382 limits assumed): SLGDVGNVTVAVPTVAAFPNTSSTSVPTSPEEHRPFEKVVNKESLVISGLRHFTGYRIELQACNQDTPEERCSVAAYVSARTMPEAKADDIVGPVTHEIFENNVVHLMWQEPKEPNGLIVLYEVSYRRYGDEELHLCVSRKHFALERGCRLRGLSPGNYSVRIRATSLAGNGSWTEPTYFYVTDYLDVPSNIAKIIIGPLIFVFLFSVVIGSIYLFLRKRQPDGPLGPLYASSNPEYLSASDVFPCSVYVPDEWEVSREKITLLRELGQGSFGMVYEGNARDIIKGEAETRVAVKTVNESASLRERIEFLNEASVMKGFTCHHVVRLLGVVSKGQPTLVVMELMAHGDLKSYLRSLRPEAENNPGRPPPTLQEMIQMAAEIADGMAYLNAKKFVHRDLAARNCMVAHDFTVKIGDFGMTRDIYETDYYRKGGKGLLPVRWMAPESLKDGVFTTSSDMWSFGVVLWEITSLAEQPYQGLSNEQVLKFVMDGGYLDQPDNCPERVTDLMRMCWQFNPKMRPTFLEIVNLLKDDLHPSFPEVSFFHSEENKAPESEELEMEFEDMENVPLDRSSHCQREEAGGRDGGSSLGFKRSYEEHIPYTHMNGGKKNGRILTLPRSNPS
Serine/threonine-protein kinase B-raf, sequence (P15056 2-766 V600E limits assumed): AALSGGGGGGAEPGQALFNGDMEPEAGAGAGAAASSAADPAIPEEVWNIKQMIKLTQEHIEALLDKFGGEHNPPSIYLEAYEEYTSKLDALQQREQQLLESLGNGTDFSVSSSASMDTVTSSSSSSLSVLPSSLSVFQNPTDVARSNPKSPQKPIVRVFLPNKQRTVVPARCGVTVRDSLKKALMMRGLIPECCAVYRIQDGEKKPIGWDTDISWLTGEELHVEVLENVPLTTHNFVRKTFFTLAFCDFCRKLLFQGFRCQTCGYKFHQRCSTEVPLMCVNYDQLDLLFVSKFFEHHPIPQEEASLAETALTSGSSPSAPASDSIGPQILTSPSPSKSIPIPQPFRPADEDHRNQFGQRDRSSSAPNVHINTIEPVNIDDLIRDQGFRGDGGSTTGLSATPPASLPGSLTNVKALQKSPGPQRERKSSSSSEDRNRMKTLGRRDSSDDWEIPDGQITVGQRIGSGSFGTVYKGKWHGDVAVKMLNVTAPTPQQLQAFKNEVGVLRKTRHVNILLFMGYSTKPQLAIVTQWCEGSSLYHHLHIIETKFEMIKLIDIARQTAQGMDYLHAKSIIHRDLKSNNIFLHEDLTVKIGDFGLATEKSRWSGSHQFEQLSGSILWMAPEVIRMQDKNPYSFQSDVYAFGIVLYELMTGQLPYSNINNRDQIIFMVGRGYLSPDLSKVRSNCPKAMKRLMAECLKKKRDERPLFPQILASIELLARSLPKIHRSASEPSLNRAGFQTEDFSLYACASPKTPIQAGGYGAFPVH
Hepatocyte growth factor receptor, sequence (P08581 whole entry): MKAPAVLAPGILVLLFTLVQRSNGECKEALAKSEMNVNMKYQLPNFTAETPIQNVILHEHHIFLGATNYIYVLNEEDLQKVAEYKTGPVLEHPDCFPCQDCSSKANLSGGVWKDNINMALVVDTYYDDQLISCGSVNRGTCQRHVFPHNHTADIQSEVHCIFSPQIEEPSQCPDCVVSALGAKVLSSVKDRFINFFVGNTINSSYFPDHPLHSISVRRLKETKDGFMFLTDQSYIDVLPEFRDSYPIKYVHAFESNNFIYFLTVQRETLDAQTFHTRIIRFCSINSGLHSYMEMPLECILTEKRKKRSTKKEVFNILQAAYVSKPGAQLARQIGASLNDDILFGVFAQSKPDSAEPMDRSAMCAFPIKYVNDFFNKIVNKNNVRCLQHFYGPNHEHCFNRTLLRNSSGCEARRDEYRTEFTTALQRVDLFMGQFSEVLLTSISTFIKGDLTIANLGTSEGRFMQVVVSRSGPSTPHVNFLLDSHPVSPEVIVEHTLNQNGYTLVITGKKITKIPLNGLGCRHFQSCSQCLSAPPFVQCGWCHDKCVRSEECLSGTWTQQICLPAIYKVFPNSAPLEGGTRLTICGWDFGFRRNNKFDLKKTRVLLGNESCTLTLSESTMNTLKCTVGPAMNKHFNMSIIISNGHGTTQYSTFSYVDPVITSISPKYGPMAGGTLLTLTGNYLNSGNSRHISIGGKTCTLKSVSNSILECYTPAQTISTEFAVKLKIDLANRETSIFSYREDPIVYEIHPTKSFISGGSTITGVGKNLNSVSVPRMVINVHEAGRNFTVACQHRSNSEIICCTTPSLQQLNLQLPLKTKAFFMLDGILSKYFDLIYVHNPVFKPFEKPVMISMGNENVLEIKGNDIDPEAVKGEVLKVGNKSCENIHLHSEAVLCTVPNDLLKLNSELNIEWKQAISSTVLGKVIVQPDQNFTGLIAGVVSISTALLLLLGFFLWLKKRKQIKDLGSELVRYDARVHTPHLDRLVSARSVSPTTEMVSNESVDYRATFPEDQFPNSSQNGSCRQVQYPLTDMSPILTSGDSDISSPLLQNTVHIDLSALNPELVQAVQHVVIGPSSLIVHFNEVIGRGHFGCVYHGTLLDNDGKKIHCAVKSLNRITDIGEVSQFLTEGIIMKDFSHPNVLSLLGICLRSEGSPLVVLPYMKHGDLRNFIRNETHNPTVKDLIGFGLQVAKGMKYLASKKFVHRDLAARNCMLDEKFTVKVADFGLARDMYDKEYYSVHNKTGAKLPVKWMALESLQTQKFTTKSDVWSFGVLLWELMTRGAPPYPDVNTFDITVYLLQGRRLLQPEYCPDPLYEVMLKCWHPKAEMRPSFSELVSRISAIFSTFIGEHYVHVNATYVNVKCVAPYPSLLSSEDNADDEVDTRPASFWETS
Proto-oncogene tyrosine-protein kinase Src, sequence (P12931 2-536 limits assumed): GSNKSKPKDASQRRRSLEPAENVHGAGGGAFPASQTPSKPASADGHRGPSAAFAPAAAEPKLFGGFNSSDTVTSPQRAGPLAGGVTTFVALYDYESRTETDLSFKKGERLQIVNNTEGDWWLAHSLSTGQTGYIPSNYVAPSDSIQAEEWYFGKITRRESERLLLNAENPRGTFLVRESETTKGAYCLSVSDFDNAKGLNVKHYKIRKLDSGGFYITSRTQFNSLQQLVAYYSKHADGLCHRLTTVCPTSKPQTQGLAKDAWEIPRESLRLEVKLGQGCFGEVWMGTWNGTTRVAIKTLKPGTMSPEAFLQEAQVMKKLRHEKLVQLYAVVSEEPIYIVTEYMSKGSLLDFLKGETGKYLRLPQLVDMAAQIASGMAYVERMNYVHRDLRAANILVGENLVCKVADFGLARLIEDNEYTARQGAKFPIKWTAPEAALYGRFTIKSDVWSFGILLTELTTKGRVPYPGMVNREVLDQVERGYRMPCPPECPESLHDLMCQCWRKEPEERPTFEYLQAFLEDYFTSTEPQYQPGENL

For CN(C)CCCn1cc(C2=C(c3c[nH]c4ccccc34)C(=O)NC2=O)c2ccccc21 [GF-109203], the zone of inhibition at 600 µM (Streptomyces lividans [1]) was 9 mm, the Activity (Streptomyces coelicolor [2]) was 95% and the zone of inhibition at 1200 µM (Streptomyces lividans [3]) was 10 mm. The Activity (Streptomyces coelicolor [4]) was 152%, the zone of inhibition at 300 µM (Streptomyces lividans [5]) was 7.5 mm and the zone of inhibition at 150 µM (Streptomyces lividans [6]) was 0 mm. For the same compound, the zone of inhibition at 75 µM (Streptomyces lividans [7]) was 0 mm.
CCN(CC)Cc1cn2c3c(cccc13)C1Cc3ccccc3N1C1=C2C(=O)N(C)C1=O (configuration not stated) showed a zone of inhibition at 400 µM (Streptomyces lividans [8]) of 14 mm, an Activity (Streptomyces coelicolor [2]) of 93% and a zone of inhibition at 200 µM (Streptomyces lividans [9]) of 12 mm. The Activity (Streptomyces coelicolor [4]) was 94%, the zone of inhibition at 100 µM (Streptomyces lividans [10]) was 7.5 mm and the zone of inhibition at 50 µM (Streptomyces lividans [11]) was 0 mm. It also gave a zone of inhibition at 25 µM (Streptomyces lividans [12]) of 0 mm.
For N=C(N)SCCCn1c(=O)c2c(c1=O)n1c3ccccc3cc1c1cccc3ccn2c31, the pIC50 (Insulin receptor) was 5.59, the pIC50 [13] was 5.48 and the pIC50 [14] was 5.57. The pIC50 [15] was 5.11, the pIC50 [16] was 5.39 and the pIC50 [17] was 5.44. For the same compound, the pIC50 (Ephrin type-B receptor 4) was 5.64, the pIC50 (Focal adhesion kinase 1) was 5.36 and the pIC50 [18] was 5.40. For the same compound, the pIC50 [19] was 5.42, the pIC50 [20] was 5.38 and the pIC50 [21] was 5.92. It also gave a pIC50 [22] of 5.05 and a pIC50 [23] of 5.00.
In the case of CCNC(=N)SCCCN1C(=O)C2=C(C1=O)n1ccc3cccc(c31)C1Cc3ccccc3N21 (configuration not stated), the pIC50 [17] was 5.17.
CNC(=N)SCCCn1c(=O)c2c(c1=O)n1c3ccccc3cc1c1cccc3ccn2c31 was tested, and the pIC50 (Insulin receptor) was 5.20, the pIC50 [13] was 5.13 and the pIC50 [14] was 5.21. For the same compound, the pIC50 [17] was 5.20, the pIC50 (Ephrin type-B receptor 4) was 5.41 and the pIC50 [24] was 5.00. For the same compound, the pIC50 [25] was 5.01, the pIC50 [20] was 5.17 and the pIC50 [21] was 5.08.
C=CCNC(=N)SCCCN1C(=O)C2=C(C1=O)n1ccc3cccc(c31)C1Cc3ccccc3N21 (configuration not stated) was tested, and the pIC50 [14] was 5.16.
CN1C(=O)C(c2c[nH]c3ccccc23)=C(c2c[nH]c3ccccc23)C1=O showed an Activity (Streptomyces coelicolor [2]) of 89% and an Activity (Streptomyces coelicolor [4]) of 206%.
O=C(O)CN(CCOCCOCCN(CC(=O)O)CC(=O)O)CC(=O)O showed an Activity (Streptomyces coelicolor [26]) of 94%.
